The nature of data set [1]: Metabolic stability in human liver microsomes assessed as parent compound remaining. The format is ADME, microsome. (Liver microsomes are vesicles of endoplasmic reticulum, rich in cytochrome P450 enzymes.)
Data set [2] in a line: Cmax in Balb/C mouse at 10 mg/kg, po qd. The data set is classed as ADME, organism-based. Details: dose 10 mg/kg, route oral. The note with it: in vivo. The gist of the method: (§1)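 Compound given orally to mice. Plasma levels were followed over time, and Cmax, Tmax and AUC0–24 were taken from the plasma concentration–time profile.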
Data set [3] in a line: Fraction unbound in human plasma. The format is ADME, cell-free.
Data set [4] is described as follows: Tmax in Balb/C mouse at 10 mg/kg, po qd. The format is ADME, organism-based. The note with it: in vivo. A digest of the protocol:
as §1

Data set [5] can be described thus: Metabolic stability in mouse liver microsomes assessed as parent compound remaining. The data set is classed as ADME, microsome.
The nature of data set [6]: Metabolic stability in rat liver microsomes assessed as parent compound remaining. The format is ADME, microsome.
Data set [7] is described as follows: AUC (0 to 24 hrs) in Balb/C mouse at 10 mg/kg, po qd. The data set is classed as ADME, organism-based. More on the design: time < 24 hr, dose 10 mg/kg, route oral. The note with it: in vivo. The gist of the method:
as §1

Data set [8] in a line: Fraction unbound in mouse plasma. The format is ADME, cell-free.
A short description of data set [9]: Fraction unbound in rat plasma. The format is ADME, cell-free.
A further data set has as its system Mus musculus. Nature of the data set: Toxicity in C57/BL6 mouse xenografted with mouse MC38 cells assessed as body weight loss at 25 to 50 mg/kg, po qd for 28 days measured twice weekly. The format is organism-based. The note with it: in vivo, 672 h. A digest of the protocol:
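Nine C57/BL6 mice per group were injected subcutaneously with 1 × 10^6 MC38 cells. Tumors were measured on day 6, then mice were randomized. Compound was given orally every day for 28 days, alone or with anti-PD-1 antibody (IP every 4 days, three doses). Tumor volumes were measured twice weekly, and body weight loss (>5%) was monitored.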

Data set [10] is described as follows: Tmax in Balb/C mouse at 50 mg/kg, po bid. The format is ADME, organism-based. The note with it: in vivo. A digest of the protocol: as §1
A short description of data set [11]: Cmax in Balb/C mouse at 50 mg/kg, po bid. The format is ADME, organism-based. More on the design: dose 50 mg/kg, route oral. The note with it: in vivo. A digest of the protocol: as §1
A short description of data set [12]: AUC (0 to 24 hrs) in Balb/C mouse at 50 mg/kg, po bid. More on the design: time < 24 hr, dose 50 mg/kg, route oral. The note with it: in vivo. The data set is classed as ADME, organism-based. The gist of the method: as §1

SMILES strings stand for the structures.

With `[2H]C([2H])([2H])Oc1ccc(-c2c(-c3ccnc(NC(C)=O)c3)[nH]c3cccnc23)nc1`, the Stability in data set [1] came to 96%; in data set [5], 74%; in data set [6] it was 89%. The Cmax (usually the peak of the concentration-time curve) in data set [2] turned out to be 5.3 µM. In addition, the results for the free fraction (fraction unbound) in data set [3], in [8] and in [9] were 0.24, 0.12 and 0.25, respectively. In data set [4], the Tmax – broadly, the time at which the peak concentration occurs – is 1 h. For the same compound, in data set [7], the AUC (in general, concentration integrated over time) at 24 h was 19.5 µM·h. In the data set with Mus musculus, the Activity is < 5%.
On to `CC(=O)Nc1cc(-c2[nH]c3cccnc3c2-c2cccc(C(F)F)n2)ccn1`, for which the Stability in data set [1] came to 60%; in data set [5] it was 66%; in data set [6], 85%. In addition, the fraction unbound (in general, free concentration divided by total concentration) was 0.09 in [3], 0.05 in data set [8] and 0.18 in [9]. Also, in [10], the Tmax is 1 h. Moreover, the maximum concentration (Cmax) in data set [11] stood at 7.4 µM. Moreover, in data set [12], the AUC at 24 h came to 14.1 µM·h.

(Values after ChEMBL document CHEMBL4266061, “Discovery of 4-Azaindole Inhibitors of TGFβRI as Immuno-oncology Agents” (ACS Med Chem Lett, 2018).)
